Experimental data: PubChem BioAssay AID540337 (Southern Research Specialized Biocontainment Screening …, 2011)
The source made the active and inactive calls.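 The calls were made as follows: active = at least 50% inhibition of virus-induced cell damage; inactive = the rest.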

test system: HEp-2 RSV Long CPE inhibition, luminescence; test: antiviral protection of cells from RSV – synthesized compounds, set 12, CPE, dose response (AID 540337)
Outline: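 Assay system: HEp-2 cells infected with RSV strain Long; Schedule: 6 d at 37 °C; Detection: luminescent CPE read-out; Controls: uninfected cell-only wells and virus-infected wells without compound; Replication: triplicate.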

Q: `COCCCNC(=O)c1ccc(Cn2c(=O)c3ccccc3n(CCc3ccc(C(F)(F)F)cc3)c2=O)cc1` was tested. Which IC50 did it give?
A: Its IC50 is > 50 µM (inactive).

Q: For `COCCCNC(=O)c1ccc(Cn2c(=O)c3ccccc3n(Cc3cccnc3)c2=O)cc1`, which IC50 is on record?
A: The IC50 was > 50 µM (inactive).

Q: With `COCCCNC(=O)c1ccc(Cn2c(=O)c3ccccc3n(CC3CCCCC3)c2=O)cc1` as the compound, how does the IC50 read?
A: The IC50 was > 50 µM (inactive).

Q: How did the IC50 turn out when `COCCCNC(=O)c1ccc(Cn2c(=O)c3ccccc3n(CCc3ccc(C)cc3)c2=O)cc1` was run?
A: The IC50 was > 50 µM (inactive).

Q: With `COCCCNC(=O)c1ccc(Cn2c(=O)c3ccccc3n(Cc3ccc(C)cc3)c2=O)cc1` as the compound, how does the IC50 read?
A: Its IC50 is 2.5 µM.

Q: `COCCCNC(=O)c1ccc(Cn2c(=O)c3ccccc3n(CCc3ccc(Br)cc3)c2=O)cc1` was tested. Which IC50 did it give?
A: The IC50 was > 50 µM (inactive).

Q: Which IC50 does the source give for `COCCCNC(=O)c1ccc(Cn2c(=O)c3ccccc3n(Cc3ccccn3)c2=O)cc1` here?
A: Its IC50 is > 50 µM (inactive).
